Screening data deposited in PubChem by The Scripps Research Institute Molecular Screening Center.
CHRM4 PAM – CHRM4 positive allosteric modulation | CHO-K1 hM4/Gqi5, Fluo-8 calcium fluorescence, ACh EC20; 0% = ACh EC20, 100% = maximal ACh | activation, % at 3 µM | actives 0.4% (n = 360,000) | AID 624126;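 active means activation above its plate's cutoff, the mean activation of sample wells plus 3 SD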
CHRM4 antagonist – blocks acetylcholine activation of human M4 receptor; P08173; CHO-hM4 cells, ACh EC80, Fluo-8 calcium fluorescence; inhibition, % at 3 µM; actives 0.73% (n = 360,000); AID 624125;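 active means inhibition above its plate's cutoff, the mean inhibition of sample wells plus 3 SD, cut at about 27% in these data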;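 further: 0% = acetylcholine EC80 with DMSO and 100% = DMSO without agonist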
M5 antag – blocks acetylcholine activation of human M5 receptor; actives 0.59% (n = 360,000); inhibition, % at 3 µM; CHO-hM5 cells, Fluo-8 calcium fluorescence, ACh EC80;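 active means inhibition above a per-plate cutoff, the mean of that plate's test compounds plus 3 SD, cut at about 27% in these data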;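 further: 0% = acetylcholine EC80 with DMSO and 100% = DMSO without agonist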
Target sequence (P08912 whole entry, looked up): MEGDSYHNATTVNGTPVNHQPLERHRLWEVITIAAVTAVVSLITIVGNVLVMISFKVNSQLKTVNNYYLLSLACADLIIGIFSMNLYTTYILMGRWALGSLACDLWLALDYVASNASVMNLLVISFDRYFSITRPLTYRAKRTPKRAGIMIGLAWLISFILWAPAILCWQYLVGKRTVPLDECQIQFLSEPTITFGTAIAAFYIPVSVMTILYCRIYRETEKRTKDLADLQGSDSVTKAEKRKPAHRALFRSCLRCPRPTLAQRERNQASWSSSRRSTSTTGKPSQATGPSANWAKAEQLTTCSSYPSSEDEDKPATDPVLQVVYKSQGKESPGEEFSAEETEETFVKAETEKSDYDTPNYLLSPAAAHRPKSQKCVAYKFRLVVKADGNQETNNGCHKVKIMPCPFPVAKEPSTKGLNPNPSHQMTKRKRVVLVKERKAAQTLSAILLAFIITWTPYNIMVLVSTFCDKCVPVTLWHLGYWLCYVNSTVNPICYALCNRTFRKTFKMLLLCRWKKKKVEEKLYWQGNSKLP
M4 ag – agonists of human muscarinic M4 receptor (CHRM4). P08173. CHO-K1 hM4/Gqi5, Fluo-8 calcium fluorescence; vehicle 0%, full acetylcholine response 100%. activation, % at 3 µM. actives 0.14% (n = 360,000). AID 624127;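 active means activation above the run mean over all test wells plus 3 SD, cut at about 32% in these data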;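 further: peak over basal fluorescence ratio per well then scaled between controls; 0% = DMSO wells and 100% = acetylcholine at EC100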
M5 ag – CHRM5 agonism in calcium assay. P08912. CHO-K1 hM5 cells, Fluo-8 calcium fluorescence; 0% DMSO wells, 100% maximal acetylcholine response. activation, % at 3 µM. actives 0.19% (n = 360,000);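 active means activation above the run's mean over test compounds plus 3 SD, cut at about 23% in these data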;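 further: signal is peak over basal fluorescence ratio across the kinetic read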
CHRM5 PAM – CHRM5 positive allosteric modulation; CHO-K1 hM5, Fluo-8 calcium, ACh EC20 PAM; 0% = ACh EC20, 100% = ACh EC100; activation, % at 3 µM; actives 0.3% (n = 360,000); AID 624038;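 active means activation above the run cutoff, the mean activation of all test compounds plus 3 SD, cut at about 18% in these data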
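Test system: CHO-K1 hM5 cells / Doses: single-point, 3 µM nominal / Times: Post-acetylcholine fluorescence recording 140 s / Technique: Fluo-8 calcium fluorescence / Measure: Max/basal fluorescence ratio as % of EC20–EC100 ACh window / Benchmarks: low control EC20 acetylcholine (0%), high control EC100 acetylcholine (100%) / Replicates: one well per compound, no replicates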
Active calls of the source: *. A selection: hits, their analogues and other compounds. The true share with any hit is near 1.9%.

SMILES	CHRM4 PAM	CHRM4 antagonist	M5 antag	M4 ag	M5 ag	CHRM5 PAM
Cc1nc2nc(C)n(CCN3CCOCC3)c(=O)c2c(-c2cccc([N+](=O)[O-])c2)c1C(=O)CCCCCCCCCCN1CCC(c2ccccc2)(c2ccccc2)CC1	-12.3	94.6*	95.8*	20.8	-5.7	-44.0
CCN1C(=O)/C(=C\N2CCCCCC2)SC1=S	-22.4	69.3*	32.0*	1.8	-5.9	-21.7
Cc1cc(C)cc(-c2nnc(SCC(=O)NCC3CCCO3)o2)c1 (stereo unspecified)	23.0*	-2.8	8.5	2.5	-3.4	-1.1
Cc1ccc(-c2nn(-c3ccccc3)cc2/C=N/NC(=O)c2ccc(Br)o2)cc1	-2.4	4.4	5.4	4.3	-1.6	0.0
CCOC(=O)c1sc2nc(C)cc(C)c2c1N	51.0*	28.3*	-2.5	1.0	-3.2	-2.0
CCN(CC)CC#CCC(O)(c1ccccc1)c1ccc(Br)cc1 (stereo unspecified)	-24.6	29.7*	11.4	6.7	-8.1	-16.9
CCN(CC)C(=O)C1=C(C)N(CCCOC)C(=O)C(CC(=O)NC2CCCCC2)C1 (stereo unspecified)	-0.2	-1.5	1.3	-0.1	0.7	1.1
Cc1cc(C)cc(C(=O)NCC(=O)OCC(=O)NCC(F)(F)F)c1	1.7	11.9	-8.8	0.6	0.6	18.1*
O=C(CN1CCC(NC(=O)Nc2ccccc2-c2ccccc2)CC1)NCc1ccco1	-20.1	17.2	60.7*	1.9	-6.7	-17.6
Cc1cc(C)n(-c2cccc(F)n2)n1	1.0	3.5	-0.5	0.1	3.7	19.1*
COc1ccc(Cl)cc1CN1C(=O)C(Cc2ccccc2)ON=C1C (stereo unspecified)	-1.1	-17.2	-2.1	6.5	-0.7	-4.8
COC(=O)c1ccc(-c2nc(O)c3cnccn23)cc1	2.8	-3.3	8.3	34.4*	-4.4	-1.0
CC(=O)N1CCc2cc(S(=O)(=O)NC(CC(C)C)C(=O)N3CCc4ccccc4C3)ccc21 (stereo unspecified)	32.4*	29.1*	1.4	1.5	-5.1	-2.7
Cn1c(SCC(=O)NC2CCCC2)nnc1-c1ccncc1	1.7	-2.5	-11.0	0.3	-0.6	-10.5
O=C(NCC(c1ccco1)N1CCCC1)c1ccc(S(=O)(=O)Nc2ccc(F)cc2)cc1 (stereo unspecified)	-6.2	6.1	7.9	10.5	-2.0	-13.6
S=c1[nH]nc(-c2ccncc2)n1/N=C/C(Cl)=C\c1ccccc1	25.9*	-16.1	-12.0	5.0	38.0*	0.5
CCCS(=O)(=O)NC(=O)C1(C)CCN(C(=O)Cc2ccc(OC)cc2)C1 (stereo unspecified)	3.2	3.0	-4.3	0.7	0.8	-1.2
COc1ccc(C2N(Cc3ccccc3)CC(=O)N2/N=C(\C)c2ccccc2)cc1 (stereo unspecified)	10.8	-0.3	-4.1	1.0	0.5	2.4
CN(C)c1cc(-c2ccccc2)nc(-c2ccccc2)n1	-0.7	-1.6	5.5	0.3	-1.9	-5.9
FC(F)(F)c1cccc(NC(=S)NC(c2ccccc2)c2ccccc2)c1	-18.3	12.4	27.3*	13.7	2.0	-18.6
Cn1c(=O)c(NCCO)c2c3c(cccc31)C(=O)c1ccccc1-2	-8.9	13.3	13.4	39.2*	32.4*	-8.2
Nc1nc(SCc2cccnc2)c2ncn(C3OC(CO)C(O)C3O)c2n1 (stereo unspecified)	13.8	-7.3	9.4	2.1	0.6	2.9
Cc1c(CC(=O)NCCCCCC(=O)O)c(=O)oc2c(C)c3oc4c(c3cc12)CCCC4	14.3*	-4.4	-3.2	1.1	-4.0	3.9
CC[N+](C)(CC)CCC(c1ccccc1)C1CCCCC1 (stereo unspecified)	-15.2	97.1*	99.0*	0.2	-25.6	-31.6
COc1ccc(-c2ccc(NCCN3CCOCC3)nn2)cc1OC	0.0	3.1	7.0	0.2	-5.5	5.4
CCCCn1c(=NC(=O)c2ccco2)c(C(=O)OCC)cc2c(=O)n3cccc(C)c3nc21	8.3	-11.1	-11.5	5.3	2.8	22.1*
O=C1CC2(CCN(C(=O)c3ccccc3Cl)CC2)Oc2ccccc21	-3.1	0.7	3.7	2.8	5.1	-3.6
